Data on 45 molecules can be found in ChEMBL document CHEMBL1142312, “Anti-Plasmodium activity of tetrazolium salts” (Bioorg Med Chem, 2008).

One data set concerns Plasmodium falciparum. Description: Antimalarial activity against Plasmodium falciparum in LDH reporter assay. The class given is functional, organism-based. Particulars: Plasmodium falciparum. Summed up: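 P. falciparum line ItG cultured in O+ human erythrocytes in RPMI-1640 with 10% human serum and 50 μM hypoxanthine. Twofold serial dilutions from 10 mg/mL DMSO stock, 2% hematocrit, 2% parasitemia. Incubated 72 h at 37 °C under 95% N2/3% CO2/2% O2. Parasite LDH assay read at 650 nm after 1 h. IC50 by non-linear regression, mean ± SE of four determinations.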

Data set [1] is described as follows: Toxicity in CHO cells. The class given is cell-based, Cricetulus griseus. Particulars: Chinese hamster (Cricetulus griseus), CHO cells. An outline of the steps:
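CHO cells grown to 50% confluency in RPMI-1640 with 10% fetal calf serum, 25 mM Hepes and gentamicin. Serial dilutions made from a 10 mg/mL DMSO stock; DMSO-only controls. After 48 h, MTT (10 mg/mL in medium) added for 1 h, then DMSO added and absorbance read at 650 nm. IC50 by non-linear regression of dose–response; mean ± SE of four determinations.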

Data set [2] in a line: Ratio of IC50 for CHO cells to IC50 for Plasmodium falciparum. The class given is functional.

For the molecule `[Cl-].c1ccc(COc2ccc(-c3nn(-c4ccccc4)[n+](-c4ccccc4)n3)cc2)cc1`, the IC50 turned out to be 0.103 µM with Plasmodium falciparum and 4.2 µM in data set [1]. Moreover, the “Ratio IC50” value in data set [2] came out at 40.8.
For `Brc1cccc(-[n+]2nc(-c3ccc(OCc4ccccc4)cc3)nn2-c2ccccc2)c1.[Cl-]` the same measures were 0.4 µM, 8.1 µM and 20.3.
For `COc1cc(-c2nn(-c3ccccc3)[n+](-c3ccccc3)n2)ccc1OCc1ccccc1.[Cl-]` the same measures were 0.26 µM, 4.7 µM and 18.1.
In the same order, the values of `[Cl-].c1ccc(-c2ccc(-c3nn(-c4ccccc4)[n+](-c4ccccc4)n3)cc2)cc1` are 0.23 µM, 7 µM and 30.4.
For the molecule `Clc1ccc(-[n+]2nc(-c3ccc(-c4ccccc4)cc3)nn2-c2ccccc2)cc1.[Cl-]`, the half-maximal inhibitory concentration (IC50) in the data set with Plasmodium falciparum was 0.41 µM; in data set [1] it was 16 µM. For the same molecule, the “Ratio IC50” value in data set [2] stood at 39.
Take `Fc1ccc(-[n+]2nc(-c3cccc4ccccc34)nn2-c2ccccc2)cc1.[Cl-]`: the IC50 with Plasmodium falciparum was 0.83 µM; in data set [1] it was 32 µM. Further, in data set [2], the “Ratio IC50” value is given as 38.6.
For `O=[N+]([O-])c1ccc(-[n+]2nc(-c3ccc(OCc4ccccc4)cc3)nn2-c2ccccc2)cc1.[Cl-]` the same measures were 9 µM, 4.4 µM and 0.5.
As for `Clc1cccc(-c2nn(-c3ccc(OCc4ccccc4)cc3)[n+](-c3ccccc3)n2)c1.[Cl-]`, the values for the concentration for half-maximal inhibition (IC50) (in the data set with Plasmodium falciparum; in data set [1]) were 0.41 µM and 38 µM, respectively. For the same molecule, the “Ratio IC50” value in data set [2] stood at 92.7.
In the same order, the values of `CCCCCCCCCCCOc1cccc(-c2nn(-c3ccccc3)[n+](-c3ccccc3)n2)c1.[Cl-]` are 2.5 µM, 5 µM and 2.
In the same order, the values of `[Cl-].c1ccc(-c2ccc(-n3nc(-c4cccc5ccccc45)n[n+]3-c3ccccc3)cc2)cc1` are 2.9 µM, 9 µM and 3.1.
In the same order, the values of `[Cl-].[Cl-].c1ccc(-c2nn(-c3ccccc3)[n+](-c3ccc(-c4ccc(-[n+]5nc(-c6ccccc6)nn5-c5ccccc5)cc4)cc3)n2)cc1` [NEOTETRAZOLIUM CHLORIDE] are 0.35 µM, 11 µM and 31.4.
Regarding `COc1cc(-c2ccc(-n3nc(-c4ccccc4)n[n+]3-c3ccccc3)c(OC)c2)ccc1-n1nc(-c2ccccc2)n[n+]1-c1ccccc1` [TETRAZOLIUM BLUE CHLORIDE], the IC50 was 3.8 µM in the data set with Plasmodium falciparum and over 100 µM in data set [1].
Take `COc1cc(-c2nn(-c3ccccc3)[n+](-c3ccc([N+](=O)[O-])cc3)n2)cc(OC)c1OC(C)=O.[Cl-]`: the IC50 with Plasmodium falciparum amounted to 7.3 µM; in data set [1], 19 µM. The “Ratio IC50” value in data set [2] was 2.6.
For `O=[N+]([O-])c1ccc(-n2nc(-c3ccccc3)n[n+]2-c2ccc(I)cc2)cc1.[Cl-]` [IODONITROTETRAZOLIUM CHLORIDE] the same measures were 81 µM, 49 µM and 0.6.
For `Clc1cccc(-[n+]2nc(-c3ccc(-c4ccccc4)cc3)nn2-c2ccccc2)c1.[Cl-]` the same measures were 0.115 µM, 10 µM and 87.
As for `CCCCCCc1nn(-c2ccccc2)[n+](-c2ccccc2)n1.[Br-]`, the half-maximal inhibitory concentration (IC50) in the data set on Plasmodium falciparum worked out at 3.4 µM; in data set [1], 21 µM. Further, the “Ratio IC50” value in data set [2] turned out to be 6.2.
`Clc1cccc(-[n+]2nc(-c3ccccc3)nn2-c2ccc(OCc3ccccc3)cc2)c1.[Cl-]`: the figures for the IC50 (with Plasmodium falciparum; in data set [1]) were 0.1 µM and 14 µM, respectively. The “Ratio IC50” value in data set [2] was determined as 140.
For `O=[N+]([O-])c1ccc(-c2nn(-c3ccccc3)[n+](-c3ccccc3)n2)cc1.[Cl-]` the same measures were 14 µM, 31 µM and 2.2.
For `Fc1ccc(-[n+]2nc(-c3ccc(OCc4ccccc4)cc3)nn2-c2ccccc2)cc1.[Cl-]` the same measures were 0.47 µM, 16 µM and 34.
For the molecule `Clc1cccc(-[n+]2nc(-c3ccccc3)nn2-c2ccccc2)c1.[Cl-]`, the results for the IC50 (in the data set on Plasmodium falciparum; in data set [1]) were 0.84 µM and 6.3 µM, respectively. In addition, the “Ratio IC50” value in data set [2] was 7.5.
In the same order, the values of `[Cl-].c1ccc(-n2nc(-c3cccc4ccccc34)n[n+]2-c2ccccc2)cc1` are 0.35 µM, 2.4 µM and 6.9.
With `CCCCCCCCCCCOc1ccc(-c2nn(-c3ccccc3)[n+](-c3ccccc3)n2)cc1.[Cl-]`, the IC50 in the data set on Plasmodium falciparum turned out to be 4 µM; in data set [1], 0.4 µM. The “Ratio IC50” value in data set [2] amounted to 0.1.
With `COc1cc(-c2ccc(-n3nc(-c4ccc([N+](=O)[O-])cc4)n[n+]3-c3ccc([N+](=O)[O-])cc3)c(OC)c2)ccc1-n1nc(-c2ccc([N+](=O)[O-])cc2)n[n+]1-c1ccc([N+](=O)[O-])cc1`, the IC50 in data set [1] came to 1.3 µM.
For `COc1ccc(-n2nc(-c3ccc(OCc4ccccc4)cc3)n[n+]2-c2ccccc2)cc1.[Cl-]`, the IC50 in the data set on Plasmodium falciparum was found to be 0.32 µM; in data set [1], 9 µM. The “Ratio IC50” value in data set [2] is on record as 28.1.
For `COc1cc(-c2nn(-c3ccccc3)[n+](-c3cccc(Cl)c3)n2)ccc1OCc1ccccc1.[Cl-]` the same measures were 0.69 µM, 8 µM and 11.6.
In the same order, the values of `COc1cc(-c2nn(-c3ccccc3)[n+](-c3cccc(F)c3)n2)ccc1OCc1ccccc1.[Cl-]` are 3.2 µM, 6.5 µM and 2.
In the same order, the values of `Fc1cccc(-[n+]2nc(-c3ccccc3)nn2-c2ccccc2)c1.[Cl-]` are 2.2 µM, 36 µM and 16.4.
As for `[Cl-].c1ccc(-c2nn(-c3ccccc3)[n+](-c3cccc4ccccc34)n2)cc1` [TETRAZOLIUM VIOLET], the half-maximal inhibitory concentration (IC50) in the data set on Plasmodium falciparum amounted to 0.15 µM; in data set [1] it was 15 µM. In addition, in data set [2], the “Ratio IC50” value amounted to 100.
For `O=[N+]([O-])c1ccc(-[n+]2nc(-c3ccc(Br)cc3)nn2-c2ccccc2)cc1.[Cl-]` the same measures were 10 µM, 7 µM and 0.7.
For `COc1ccc(-c2nn(-c3ccccc3)[n+](-c3ccc([N+](=O)[O-])cc3)n2)cc1.[Cl-]` the same measures were 3.7 µM, 6 µM and 1.6.
In the same order, the values of `Fc1cccc(-[n+]2nc(-c3ccc(OCc4ccccc4)cc3)nn2-c2ccccc2)c1.[Cl-]` are 0.42 µM, 4.3 µM and 10.2.
For the molecule `Clc1cccc(-n2nc(-c3ccccc3)n[n+]2-c2cccc(Cl)c2)c1.[Cl-]`, the half-maximal inhibitory concentration (IC50) came out at 0.5 µM in the data set on Plasmodium falciparum and 36 µM in data set [1]. In data set [2], the “Ratio IC50” value is listed as 72.
With `[Cl-].c1ccc(COc2ccc(-n3nc(-c4ccccc4)n[n+]3-c3ccccc3)cc2)cc1`, the half-maximal inhibitory concentration (IC50) in the data set on Plasmodium falciparum is 0.2 µM; in data set [1], 37 µM. The “Ratio IC50” value in data set [2] was 185.
In the same order, the values of `COc1cc(-c2nn(-c3ccccc3)[n+](-c3ccc(Cl)cc3)n2)ccc1OCc1ccccc1.[Cl-]` are 3.8 µM, 32 µM and 8.4.
With `Clc1cccc(-c2nn(-c3ccccc3)[n+](-c3ccccc3)n2)c1.[Cl-]`, the IC50 with Plasmodium falciparum is 0.46 µM; in data set [1] it was 43 µM. In data set [2], the “Ratio IC50” value is 93.5.
In the same order, the values of `COc1ccc(-n2nc(-c3ccc(-c4ccccc4)cc3)n[n+]2-c2ccc(Cl)cc2)cc1.[Cl-]` are 0.4 µM, 12 µM and 30.
`[Cl-].c1ccc(COc2ccc(-n3nc(-c4ccc(-c5ccccc5)cc4)n[n+]3-c3ccccc3)cc2)cc1`: the IC50 with Plasmodium falciparum is 0.261 µM; in data set [1], 1.7 µM. In addition, the “Ratio IC50” value in data set [2] stood at 6.5.
Consider `COc1ccc(-n2nc(-c3ccc(OCc4ccccc4)cc3)n[n+]2-c2cccc(Cl)c2)cc1.[Cl-]`, for which the IC50 with Plasmodium falciparum turned out to be 0.29 µM; in data set [1] it was 16 µM. In data set [2], the “Ratio IC50” value worked out at 55.2.
As for `Clc1cccc(-n2nc(-c3ccc(OCc4ccccc4)cc3)n[n+]2-c2cccc(Cl)c2)c1.[Cl-]`, the results for the IC50 (with Plasmodium falciparum; in data set [1]) were 1.3 µM and 21 µM, respectively. Further, in data set [2], the “Ratio IC50” value is reported as 16.2.
For `Clc1ccc(-[n+]2nc(-c3ccccc3)nn2-c2ccccc2)cc1.[Cl-]` the same measures were 0.63 µM, 39 µM and 61.9.
Take `Fc1ccc(-[n+]2nc(-c3ccccc3)nn2-c2ccccc2)cc1.[Cl-]`: the IC50 was determined as 0.93 µM with Plasmodium falciparum and 39 µM in data set [1]. Besides, the “Ratio IC50” value in data set [2] came to 41.9.
In the same order, the values of `COc1ccc(-[n+]2nc(-c3ccc(-c4ccccc4)cc3)nn2-c2ccccc2)cc1.[Cl-]` are 0.43 µM, 19 µM and 44.2.
For `Fc1ccccc1-[n+]1nc(-c2ccccc2)nn1-c1ccccc1.[Cl-]` the same measures were 0.39 µM, 44 µM and 112.8.
In the same order, the values of `Fc1ccccc1-[n+]1nc(-c2ccc(-c3ccccc3)cc2)nn1-c1ccccc1.[Cl-]` are 0.36 µM, 8 µM and 22.2.
In the case of `COc1cc(-c2nn(-c3ccccc3)[n+](-c3ccccc3F)n2)ccc1OCc1ccccc1.[Cl-]`, the IC50 in the data set with Plasmodium falciparum turned out to be 2.2 µM; in data set [1], 2.7 µM. For the same molecule, the “Ratio IC50” value in data set [2] was found to be 1.2.

As a reminder, the IC50 is the midpoint of a concentration-inhibition curve.
